The subject of data set [1] is A2780. Briefly: Induction of mitotic arrest in human A2780 cells […] clr:NU/NU-nuBR mouse assessed as minimum plasma concentration required to induce maximum mitotic arrest after 22 hrs. The data set is classed as functional.
A short description of data set [2]: Inhibition of human KSP.
A short description of data set [3]: Dissociation constant, pKa by Sirius GLpKa titrator. Format: physicochemical. A digest of the protocol: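 Potentiometric pKa measured on a Sirius GLpKa titrator; mean of n = 3 determinations unless marked as a single determination.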
Data set [4] concerns Rattus norvegicus. Briefly: AUC in rat at 4 mg/kg, iv. The data set is classed as ADME, organism-based, Plasma. On the set-up: dose 4 mg/kg, route intravenous. The settings on record: in vivo.
Data set [5] in a line: Inhibition of human KSP in presence of 30% mouse serum. A digest of the protocol:
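KSP ATPase assay as the primary one (0.25 nM KSP motor domain, microtubules, 1 mM ATP, pH 6.8, 3 h at RT, quinaldine red phosphate read-out), run with 30% mouse serum dialysed against reaction buffer (12-14 kDa cutoff). Mean of at least 3 experiments unless noted.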

Data set [6] has as its system Rattus norvegicus. Briefly: AUC in rat at 1 mg/kg, iv. Format: ADME, organism-based, Plasma. The note with it: in vivo. Further details: dose 1 mg/kg, route intravenous.
For data set [7], the system named is Rattus norvegicus. The data set can be described thus: AUC in rat at 12 mg/kg, iv. On the set-up: dose 12 mg/kg, route intravenous. The settings on record: in vivo. The data set is classed as ADME, organism-based, Plasma.
For data set [8], the system named is A2780. The data set can be described thus: Induction of mitotic arrest in human A2780 cells expressing MDR1 after 16 hrs. Format: functional, cell-based. The note with it: A2780, 16 h.
A short description of data set [9]: Ratio of IC50 for induction of mitotic arrest in human […] to IC50 for induction of mitotic arrest in […] human KB-V-1 cells. Format: functional. The method, boiled down: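 Phospho-nucleolin mitotic-arrest assay in parental KB-3-1 and MDR1-overexpressing KB-V-1 cells (>500-fold higher MDR1 mRNA). Cells were treated in triplicate for 16 h across 10 000 to 0.1 nM (11-point, half-log series; 0.1% DMSO final). Total nucleolin was bead-captured from lysates and phospho-nucleolin detected by TG3 antibody plus a ruthenium-labelled secondary. Ratio = IC50 (KB-V-1) / IC50 (KB-3-1).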

Data set [10] addresses Voltage-gated inwardly rectifying potassium channel KCNH2 (Homo sapiens, UniProt Q12809).

Voltage-gated inwardly rectifying potassium channel KCNH2, sequence (Q12809 whole entry): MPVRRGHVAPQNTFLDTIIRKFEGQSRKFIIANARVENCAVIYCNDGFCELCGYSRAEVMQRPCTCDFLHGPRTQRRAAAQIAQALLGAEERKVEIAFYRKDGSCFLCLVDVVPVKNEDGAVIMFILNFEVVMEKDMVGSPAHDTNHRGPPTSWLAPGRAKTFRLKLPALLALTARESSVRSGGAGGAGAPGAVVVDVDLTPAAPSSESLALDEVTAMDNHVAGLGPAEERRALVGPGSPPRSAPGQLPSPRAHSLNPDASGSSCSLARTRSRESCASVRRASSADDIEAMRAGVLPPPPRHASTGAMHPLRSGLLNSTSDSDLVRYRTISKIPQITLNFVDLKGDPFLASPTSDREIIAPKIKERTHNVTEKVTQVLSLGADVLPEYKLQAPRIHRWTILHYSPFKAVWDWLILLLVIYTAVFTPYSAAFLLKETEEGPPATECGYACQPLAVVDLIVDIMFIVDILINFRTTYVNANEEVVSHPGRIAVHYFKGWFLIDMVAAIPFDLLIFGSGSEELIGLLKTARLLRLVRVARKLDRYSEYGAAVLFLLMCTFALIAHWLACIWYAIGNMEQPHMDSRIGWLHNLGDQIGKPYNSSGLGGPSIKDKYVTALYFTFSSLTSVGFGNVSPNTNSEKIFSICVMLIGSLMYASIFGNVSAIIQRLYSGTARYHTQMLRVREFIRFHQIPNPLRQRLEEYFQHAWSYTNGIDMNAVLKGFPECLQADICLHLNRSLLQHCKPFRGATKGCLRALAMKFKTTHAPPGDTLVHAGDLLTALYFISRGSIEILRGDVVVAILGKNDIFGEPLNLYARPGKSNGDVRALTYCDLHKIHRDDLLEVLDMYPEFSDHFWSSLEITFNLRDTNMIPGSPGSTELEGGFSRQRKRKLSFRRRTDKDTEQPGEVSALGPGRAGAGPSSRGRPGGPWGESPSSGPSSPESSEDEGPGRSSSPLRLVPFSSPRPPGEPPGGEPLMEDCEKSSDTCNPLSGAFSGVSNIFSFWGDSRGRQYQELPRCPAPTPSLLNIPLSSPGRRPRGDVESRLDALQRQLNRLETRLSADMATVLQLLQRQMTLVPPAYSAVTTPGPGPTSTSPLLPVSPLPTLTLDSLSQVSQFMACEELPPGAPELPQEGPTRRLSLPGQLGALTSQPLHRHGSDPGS

For orientation: EC90 means the concentration at which the effect reaches the 90% level. The IC50 is the point on the concentration scale where inhibition reaches its midpoint. In the case of `CN1CCC(N(C)C(=O)N2CC(c3cc(F)ccc3F)=C[C@H]2c2ccccc2)CC1`, the EC90 in the data set with A2780 [1] was 400 nM. This compound also displayed a 50% inhibitory concentration (IC50) in data set [2] of 4 nM.

For orientation: pKa means the negative logarithm of the acid dissociation constant. Read a low pKa as a stronger acid or weaker base. In the case of `CN(C(=O)N1CC(c2cc(F)ccc2F)=C[C@@]1(CO)c1ccccc1)C1CCN(CC(F)F)CC1`, in [3], the pKa worked out at 4.9. In [2], this compound yielded a half-maximal inhibitory concentration (IC50) of 34.1 nM.

`CN(C)C(=O)N1CC(c2cc(F)ccc2F)=C[C@@]1(CO)c1ccccc1`: the half-maximal inhibitory concentration (IC50) in data set [2] stood at 78 nM.

In general, AUC refers to concentration integrated over time. Low readings indicate low exposure, high ones high exposure. The EC50 is the concentration giving half of the maximal effect. Lower therefore signals greater potency. `CN(C(=O)N1CC(c2cc(F)ccc2F)=C[C@@]1(CO)c1ccccc1)C1CCN(CCF)CC1`: the values for the AUC with Rattus norvegicus [4], in the data set on Rattus norvegicus [6] and in the data set on Rattus norvegicus [7] were 2.5 µM·h, 0.5 µM·h and 9.5 µM·h, respectively. For the same compound, the figures for the 50% inhibitory concentration (IC50) in [5] and in data set [2] were 38.8 nM and 5 nM, respectively. For the same compound, the concentration for an effect of 90% (EC90) with A2780 [1] is on record as 100 nM. The compound also returned a pKa in data set [3] of 7.6. The same compound came in with an EC50 with A2780 [8] of 4.8 nM.

`CN(C(=O)N1CC(c2cc(F)ccc2F)=C[C@@]1(CO)c1ccccc1)C1CCNCC1`: in data set [3], the pKa was 9.8. In [2], this compound came in with an IC50 of 7.4 nM.

Consider `CN(C(=O)N1CC(c2cc(F)ccc2F)=C[C@@]1(CO)c1ccccc1)C1CCN(CC2CC2)CC1`, for which the pKa in data set [3] is 9.1. In data set [2], the half-maximal inhibitory concentration (IC50) worked out at 5.1 nM.

The compound `CN(C(=O)N1CC(c2cc(F)ccc2F)=C[C@@]1(CO)c1ccccc1)C1CCN(C2CC2)CC1` displayed a pKa in [3] of 7.5. The compound also displayed an IC50 in data set [2] of 5.9 nM.

With `CN1CC[C@H](N(C)C(=O)N2CC(c3cc(F)ccc3F)=C[C@@]2(CO)c2ccccc2)[C@@H](F)C1`, the Ratio in data set [9] came to 2.4. The IC50 in data set [10] worked out at 36900 nM; in data set [2], 11.5 nM. For the same compound, the pKa in [3] is 6.6. For the same compound, the EC50 with A2780 [8] came to 16.5 nM.

Consider `CN1CCC(N(C)C(=O)N2CC(c3cc(F)ccc3F)=C[C@@]2(CO)c2ccccc2)CC1`, for which the figures for the half-inhibitory concentration (IC50) in [5] and in data set [2] were 29.1 nM and 6.2 nM, respectively. The EC90 in the data set with A2780 [1] is 125 nM. Also, the pKa in data set [3] was 8.8. This compound also returned a concentration giving a half-maximal response (EC50) in the data set on A2780 [8] of 5.6 nM.

Consider `CN1CC[C@@H](N(C)C(=O)N2CC(c3cc(F)ccc3F)=C[C@@]2(CO)c2ccccc2)[C@@H](F)C1`, for which the Ratio in data set [9] amounted to 4.8. In the data set on A2780 [8], this compound displayed an EC50 of 13.8 nM. This compound came in with a 50% inhibitory concentration (IC50) in data set [2] of 13.3 nM.

In the case of `CC(=O)O[C@H]1C(=O)[C@@]2(C)[C@H]([C@H](OC(=O)c3ccccc3)[C@]3(O)C[C@H](OC(=O)[C@H](O)[C@@H](NC(=O)c4ccccc4)c4ccccc4)C(C)=C1C3(C)C)[C@]1(OC(C)=O)CO[C@@H]1C[C@@H]2O` [PACLITAXEL], the 50% effective concentration (EC50) with A2780 [8] was over 10000 nM. Moreover, inhibition in data set [2] was half-maximal at 0.5 nM (IC50).

`CN1CC[C@@H](N(C)C(=O)N2CC(c3cc(F)ccc3F)=C[C@@]2(CO)c2ccccc2)[C@H](F)C1`: the Ratio in data set [9] amounted to 2.9. In addition, the 50% effective concentration (EC50) in the data set on A2780 [8] came to 37.6 nM. Further, in [2], the IC50 came to 11.9 nM.

In the case of `CN(C)C(=O)N1CC(c2cc(F)ccc2F)=C[C@@]1(CC[C@@H](N)C(F)F)c1ccccc1`, the half-maximal inhibitory concentration (IC50) was 15900 nM in data set [10], 84.2 nM in [5] and 5 nM in data set [2]. Moreover, in the data set on A2780 [1], the EC90 is given as 1425 nM. Besides, it took 22.5 nM to reach a half-maximal effect with A2780 [8] (EC50).

The record behind these values is ChEMBL document CHEMBL1155077, “Kinesin spindle protein (KSP) inhibitors. 9. Discovery of (2S)-4-(2,5-difluorophenyl)-n-[(3R,4S)-3-fluoro-1-methylpiperidin-4-yl]-2-(hydroxymethyl)-N-methyl-2-phenyl-2,5-dihydro-1H-pyrrole-1-carboxamide (MK-0731) for the treatment of taxane-refractory cancer” (J Med Chem, 2008).
